Data published in ChEMBL document CHEMBL3621080, “Dihydrithieno[2,3-b]naphto-4,9-dione analogues as anticancer agents: Synthesis and in cell pharmacological studies” (Eur J Med Chem, 2015).
The source made the active and inactive calls. The calls are words filed in the database; no cut-off is given here.

How the values were obtained:
[1] = Antiproliferative activity against human HuH7 cells assessed as growth inhibition incubated for 48 hrs by MTT assay; assay type: functional, cell-based; details: Huh-7, 48 h
How it was run: (§1)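 Cell lines were grown at 37 °C in 5% CO2 with 10% FBS and penicillin/streptomycin, in DMEM for HuH7 and LN229 and in RPMI-1640 for BxPC3 and MCF7. Cells were seeded at 10^5 per well and left 24 h to attach. Compounds were then added at […] for 48 h. MTT at 1 mg/mL was applied for 2 h at 37 °C in the dark, formazan was dissolved in DMSO and read at 570 nm. Results are relative to 0.5% DMSO vehicle control, with IC50 by linear/polynomial regression, in triplicate.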

[2] = Antiproliferative activity against human BxPC3 cells assessed as growth inhibition incubated for 48 hrs by MTT assay; assay type: functional, cell-based; details: BXPC-3, 48 h; how it was run: as §1
[3] = Drug uptake in human LN229 cell nucleus at 0.6 uM incubated for 48 hrs by confocal microscopy; assay type: ADME, cell-based; details: ln229, 48 h
How it was run: (§2)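 LN229 cells were treated for 48 h at […] and fixed in 4% paraformaldehyde. Nuclei were counterstained with DAPI and vimentin immunostained. Compound localisation was imaged by its red signal using confocal microscopy.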

[4] = Antiproliferative activity against human LN229 cells assessed as growth inhibition incubated for 48 hrs by MTT assay; assay type: functional, cell-based; details: LN-229, 48 h; how it was run: as §1
[5] = (§3) Cytotoxicity against rat H9c2 cells assessed as cell growth at 2.5 uM incubated for 48 hrs by MTT assay relative to control; assay type: cell-based; details: H9c2 cells, read-out: Activity
LN-229 [6] = assay: Inhibition of glucose uptake in human LN229 cells assessed as glucose concentration per ug protein at 0.6 uM incubated for 48 hrs by liquid scintillation method (reference value: 98 +/- 8 mg/dl/ug protein); assay type: functional
H9c2 [7] = assay: Cytotoxicity against rat H9c2 cell membrane assessed as induction of lipid peroxidation at 2.5 uM incubated for 48 hrs by TBARS method; assay type: cell-based; details: h9c2, 48 h
How it was run: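 H9C2 cells were treated for 48 h at […] and lysed in ice-cold Tris/NaCl/EDTA/1% Triton with protease inhibitors. Membranes were pelleted at 1200 g for 10 min and the protein content measured. Membrane aliquots were heated at 100 °C for 30 min in 15% TCA/0.3% TBA in 0.12 N HCl, cooled and centrifuged, and the TBA adduct read at 532 nm. Values are per mg protein, mean ± SEM, n=3.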

MCF7 = assay: Antiproliferative activity against human MCF7 cells assessed as growth inhibition incubated for 48 hrs by MTT assay; assay type: functional, cell-based; details: MCF7, 48 h; how it was run: as §1
[8] = Cytotoxicity against human LN229 cells assessed as growth inhibition at 0.6 uM incubated for 48 hrs by MTT assay relative to control; assay type: functional, LN-229; design: scale not given: the % may be the effect or the level left
LN-229 [9] = assay: Induction of apoptosis in human LN229 cells assessed as caspase-3 activation at 0.6 uM incubated for 48 hrs by cell-free caspase-3 activity assay
[10] = Drug uptake in human LN229 cell cytoplasm at 0.6 uM incubated for 48 hrs by confocal microscopy; assay type: ADME, cell-based; details: ln229, 48 h; how it was run: as §2
[11] = Down regulation of AKT expression in human LN229 cells at 0.6 uM incubated for 48 hrs by Western blot method; assay type: functional, cell-based; details: LN-229
How it was run: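 LN229 cells grown in DMEM with 10% FBS and penicillin/streptomycin at 37 °C, 5% CO2, treated 48 h. Cells washed in ice-cold PBS/BSA and lysed in Triton/deoxycholate buffer with protease inhibitors. Equal protein run on SDS-PAGE, then nitrocellulose. Anti-AKT overnight in TBS/1% milk/0.05% Tween 20; tubulin also probed. HRP secondary 1 h at room temperature.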

H9c2 [12] = assay: as §3; assay type: cell-based; details: h9c2, 48 h, 2.5 µM
LN-229 [13] = assay: Induction of lipid peroxidation in human LN229 cells assessed as increase in TBARS level at 0.6 uM incubated for 48 hrs by TBARS assay; assay type: functional
How it was run: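 LN229 cells in DMEM with 10% FBS, treated 48 h. Lysed in ice-cold Tris/NaCl/EDTA/1% Triton with protease inhibitors, spun 1200 g for 10 min; membrane pellet redissolved and protein measured. Membranes heated with 15% TCA/0.3% TBA in 0.12 N HCl at 100 °C for 30 min, cooled, spun 15,000 g, read at 532 nm. TBARS expressed per mg protein; mean of three experiments.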

LN-229 [14] = assay: Induction of cell differentiation in human LN229 cells assessed as vimentin remodelling at 0.6 uM incubated for 48 hrs by immunostaining method; assay type: functional, cell-based
How it was run: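 LN229 cells were treated for 48 h at […], fixed in 4% paraformaldehyde and permeabilised 5 min in 1% Triton. They were stained with anti-vimentin (1:1000) followed by Cy3 anti-rabbit IgG (1:200, 45 min), with DAPI nuclei, and imaged by confocal microscopy.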

LN-229 [15] = assay: Inhibition of glucose uptake in human LN229 cells assessed as glucose concentration per ug protein at 0.6 uM incubated for 48 hrs by liquid scintillation method relative to control; assay type: functional

Structure (SMILES)	IC50 [1]	IC50 [2]	IC50 [4]	viability at 48 h, 2.5 µM [5]	Activity (H9c2 [7])	IC50 (MCF7)	Activity [8]	also measured
COc1cccc2c1C(=O)c1c(O)c3c(c(O)c1C2=O)C[C@@](O)(C(=O)CO)C[C@@H]3O[C@H]1C[C@H](N)[C@H](O)[C@H](C)O1 [DOXORUBICIN]	1.11 µM	1.78 µM	2.25 µM	53%	Toxic	–	–	Drug uptake [3]: Active; Activity (LN-229 [6]): 120 mg/dL
O=C(NC1(CO)CSC2=C1C(=O)c1ccccc1C2=O)c1ccc(Cl)cc1 (configuration not stated)	> 10 µM	> 10 µM	> 10 µM	–	–	> 10 µM	–	–
Cl.O=C(CN1CCCCC1)N[C@]1(C(=O)NCc2ccc(Cl)cc2)CSC2=C1C(=O)c1ccccc1C2=O	–	–	–	–	–	–	48%	–
Cl.O=C(CN1CCCCC1)NC1(C(=O)NCc2ccc(Cl)cc2)CSC2=C1C(=O)c1ccccc1C2=O (configuration not stated)	1.02 µM	0.83 µM	0.61 µM	–	Non-toxic	0.82 µM	50%	fold change (FC) (LN-229 [9]): 3; Drug uptake [10]: Active; fold change (FC) [11]: 2; Activity (H9c2 [12]): Non-toxic; Activity (LN-229 [6]): 215 mg/dL; fold change (FC) (LN-229 [13]): 5; Activity (LN-229 [14]): Active; fold change (FC) (LN-229 [15]): 2.2
O=C(NC1(C(=O)NCc2ccc(Cl)cc2)CSC2=C1C(=O)c1ccccc1C2=O)c1ccc(Cl)cc1 (configuration not stated)	0.44 µM	0.66 µM	0.32 µM	61%	Toxic	0.47 µM	–	–
O=C(CNc1ccc(Cl)cc1)NC1(CO)CSC2=C1C(=O)c1ccccc1C2=O (configuration not stated)	3.51 µM	2.18 µM	1.23 µM	–	–	2.12 µM	–	–
O=C(CNCc1ccc(Cl)cc1)NC1(CO)CSC2=C1C(=O)c1ccccc1C2=O (configuration not stated)	3.9 µM	1.68 µM	1.25 µM	–	–	1.72 µM	–	–
Cl.O=C(CN1CCCCC1)N[C@@]1(C(=O)NCc2ccc(Cl)cc2)CSC2=C1C(=O)c1ccccc1C2=O	–	–	–	–	–	–	50%	–
Cl.O=C(CN1CCCCC1)NC1(CO)CSC2=C1C(=O)c1ccccc1C2=O (configuration not stated)	0.96 µM	2.51 µM	0.51 µM	83%	Toxic	1.26 µM	–	–
